Bioassay records (PubChem)
DNMT1 inh = DNMT1 (human) enzyme inhibition | P26358 | DNMT1 molecular beacon, Hinp1I cleavage, fluorescence | inhibition (reported as % activation of signal), % at 10 µM | actives 0.83% (n = 360,000); in the data active = inhibition above about 50%
NadD inh = inhibitors of Staphylococcus aureus NadD; AID 602399; inhibition, % at 20 µM; actives 0.78% (n = 360,000); purified NadD enzyme, colorimetric absorbance read-out; in the data active = inhibition above about 26%
STEP inh = STEP (human) phosphatase inhibition; actives 0.25% (n = 360,000); inhibition, % at 20 µM; recombinant STEP, OMFP fluorogenic substrate, fluorescence; P54829;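 active = inhibition at 20 µM, scaled per plate between control wells, above about 37%, limit read from the data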;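 note: 0% = DMSO with enzyme and substrate and 100% = substrate only without enzyme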
Target sequence (P54829 whole entry, looked up): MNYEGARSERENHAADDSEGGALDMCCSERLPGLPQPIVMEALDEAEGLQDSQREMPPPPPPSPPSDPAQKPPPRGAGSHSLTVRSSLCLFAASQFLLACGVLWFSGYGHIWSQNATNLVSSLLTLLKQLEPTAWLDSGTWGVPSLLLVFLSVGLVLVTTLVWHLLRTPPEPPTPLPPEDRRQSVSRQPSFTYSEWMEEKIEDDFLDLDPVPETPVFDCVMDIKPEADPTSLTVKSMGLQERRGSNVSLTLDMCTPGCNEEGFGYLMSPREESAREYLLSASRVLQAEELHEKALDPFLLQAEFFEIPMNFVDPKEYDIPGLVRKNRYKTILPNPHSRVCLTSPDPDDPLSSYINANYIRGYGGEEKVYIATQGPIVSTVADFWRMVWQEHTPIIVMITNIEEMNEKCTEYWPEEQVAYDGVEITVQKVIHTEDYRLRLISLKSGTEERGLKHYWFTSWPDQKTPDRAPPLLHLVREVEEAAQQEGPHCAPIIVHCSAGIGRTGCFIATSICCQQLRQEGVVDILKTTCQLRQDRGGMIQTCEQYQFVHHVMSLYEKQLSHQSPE
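Also added – OMFP at 25 µM · Test system – STEP tyrosine phosphatase · Technique – FITC-channel fluorescence of OMFP product · Schedule – 20 min at room temperature, dark · Evaluation – control-normalized % inhibition with plate pattern correction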
Scp1 inh = inhibitors of human Scp-1 phosphatase | AID 493091 | Recombinant Scp1, phosphopeptide, malachite green phosphate absorbance | Q9GZU7 | actives 0.88% (n = 340,000) | inhibition, % at 20 µM;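 active = inhibition above about 50% at 20 µM, limit read from the data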;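 note: plate controls were DMSO wells with enzyme for no effect and wells lacking enzyme for full effect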
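Material: truncated SCP-1 phosphatase (76-261aa) / Buffer or medium: 50 mM Tris acetate pH 5.5, 0.005% Tween-20, 10 mM MgCl2 / Compound dosing: one concentration, 20 µM, with 1.0% DMSO / Incubation: 45 min room-temperature reaction, 5 min colour, 30 min stabiliser / Detection: colorimetric free-phosphate detection, absorbance 630 nm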
SUMO1 PPI mod = SUMO1-SIM interaction modulation; SUMO1 binding to a labelled peptide, TR-FRET, 1 h; inhibition, % at 20 µM; actives 0.33% (n = 360,000); AID 602429; in the data active = inhibition above about 37%
LMPTP inh = LMPTP (human) inhibition; recombinant LMPTP-A, OMFP fluorogenic substrate, fluorescence intensity; inhibition, % at 20 µM; actives 0.22% (n = 360,000); AID 651560;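 active = compounds that cut the enzyme signal by at least half of the control window in the single-dose screen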;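 note: plate controls were DMSO wells with enzyme plus substrate for no effect and substrate without enzyme for full effect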
Target sequence (P24666 whole entry, looked up): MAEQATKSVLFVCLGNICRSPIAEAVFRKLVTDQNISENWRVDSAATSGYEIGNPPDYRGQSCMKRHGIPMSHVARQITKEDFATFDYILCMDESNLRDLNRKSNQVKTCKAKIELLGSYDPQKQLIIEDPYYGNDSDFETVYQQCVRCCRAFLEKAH
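Test system – LMPTP-A enzyme · Amount – LMPTP-A at 0.625 nM final in the reaction · Buffer or medium – Bis-Tris pH 6.0, DTT, detergent · Reagent – OMFP 400 µM · Doses – single 20 µM dose · Schedule – reaction 50 min, room temperature, dark · Detection – fluorescence intensity of OMFP turnover product · Evaluation – percent inhibition versus substrate-only and uninhibited controls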
Scp1 confirm = confirmation of human Scp-1 phosphatase inhibitors. recombinant SCP-1 catalytic domain, phosphate release, malachite green absorbance. AID 540281. shares compounds with Scp1 inh. actives 61% (n = 2,500). inhibition, % at 20 µM;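 note: plate controls were DMSO with enzyme for no effect and buffer wells lacking enzyme for full effect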
Scp-1 MG ctr = counter-screen for Scp-1 inhibitors: colorimetric interference | shares compounds with Scp1 inh | Colorimetric interference counterscreen, malachite green absorbance 630 nm | apparent inhibition (interference), % at 20 µM | 2,500 tested, under 10 active | AID 540313;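 note: compounds added after enzyme reaction finished so only phosphate colour detection is probed; plate controls were DMSO wells with completed Scp-1 reaction for no effect and substrate wells lacking enzyme for full effect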
Scp1 DSF = binds human Scp-1, shifting its melting temperature | shares compounds with Scp1 inh | Recombinant SCP1, Sypro Orange thermal shift Tm | thermal shift relative to vanadate control, % at 40 µM | actives 25% (n = 1,500);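 active = substances whose mean melting-temperature shift, as a percentage of the reference inhibitor's shift, reaches about 5.3%, limit read from the data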;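 note: 0% = Tm of DMSO wells and 100% = Tm with sodium orthovanadate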
An asterisk follows results filed as active. This is a sample that favours compounds with a hit; in the whole collection about 2.3% have one here.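 Rule for the calls, unless noted: active = inhibition of at least 30% at 20 µM; inactive = the rest.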

Results for CCOC(=O)CN1C(=O)N[C@H](c2ccc(Br)cc2)C(C(C)=O)=C1C ?
DNMT1 inh: -1.0; NadD inh: -2.8; STEP inh: -3.6; Scp1 inh: 76.2*; SUMO1 PPI mod: -4.6; LMPTP inh: -1.6; Scp1 confirm: 17.6; Scp-1 MG ctr: 1.4

How did Cc1ccc(C2=NNC(=Nc3ccc(F)cc3)SC2)cc1 do in these assays?
DNMT1 inh: -10.8; NadD inh: 13.2; STEP inh: 7.1; Scp1 inh: -2.3; SUMO1 PPI mod: -8.1; LMPTP inh: 0.1

Results for Cn1nnnc1SCC1=C(C(=O)O)N2C(=O)C(NC(=O)C3CC3c3ccccc3)C2SC1 (centres undefined) ?
DNMT1 inh: 27.0; NadD inh: 0.0; STEP inh: 3.8; Scp1 inh: 58.7*; SUMO1 PPI mod: 0.8; LMPTP inh: -0.7; Scp1 confirm: 70.3*; Scp-1 MG ctr: 0.3; Scp1 DSF: 1.9

Results for Nc1nc(NCCc2ccccc2)nc(NCCO)c1[N+](=O)[O-] ?
DNMT1 inh: 2.3; NadD inh: -0.5; STEP inh: 0.1; Scp1 inh: -4.5; SUMO1 PPI mod: -3.9; LMPTP inh: -0.5

Results for Cc1cc(C)c(S(C)(=O)=O)c(N(C)NC(=O)c2c(F)cccc2F)n1 ?
DNMT1 inh: -4.2; NadD inh: 2.1; STEP inh: 0.3; Scp1 inh: 68.4*; SUMO1 PPI mod: -0.1; LMPTP inh: -0.7; Scp1 confirm: -14.7; Scp-1 MG ctr: -11.4

Results for NS(=O)(=O)c1cccc(NC(=O)c2ccc3nc[nH]c3c2)c1 ?
DNMT1 inh: 3.3; NadD inh: -2.7; STEP inh: 5.8; Scp1 inh: 70.0*; SUMO1 PPI mod: 33.7; LMPTP inh: 5.3; Scp1 confirm: 66.9*; Scp-1 MG ctr: -7.3; Scp1 DSF: -9.4

What do the screens show for `COc1ccc([N+](=O)[O-])cc1CSc1ccccn1`?
DNMT1 inh: -2.1; NadD inh: 10.1; STEP inh: -0.8; Scp1 inh: 61.0*; SUMO1 PPI mod: -11.1; LMPTP inh: -1.2; Scp1 confirm: -2.4; Scp-1 MG ctr: -8.7

Results for Cc1c(/C(O)=C2/C(=O)C(=O)N(CCN3CCOCC3)C2c2cccs2)cnn1-c1ccccc1 (centres undefined) ?
DNMT1 inh: 2.6; NadD inh: 3.6; STEP inh: 4.3; Scp1 inh: 48.2; SUMO1 PPI mod: -8.3; LMPTP inh: -2.8; Scp1 confirm: -27.9; Scp-1 MG ctr: -19.9

Results for N#CCC(=O)N/N=C/c1ccc(Sc2nc3ccccc3s2)o1 ?
DNMT1 inh: 8.1; NadD inh: 8.1; STEP inh: 0.0; Scp1 inh: 98.7*; SUMO1 PPI mod: -15.1; LMPTP inh: 0.7; Scp1 confirm: 81.4*; Scp-1 MG ctr: -10.6; Scp1 DSF: 8.1*

What do the screens show for `C[C@@H]1NC(=O)c2cc([N+](=O)[O-])cc(I)c2OCC[C@@H](C(=O)NC(CC(=O)O)C(N)=O)NC(=O)[C@H](CCC(=O)O)NC1=O` (some centres undefined)?
Scp1 inh: 50.1*; Scp1 confirm: 53.5*; Scp-1 MG ctr: -13.1; Scp1 DSF: -3.9

What do the screens show for `CCOC(=O)c1ccc(N=c2scc(C)n2CC)cc1`?
DNMT1 inh: -4.3; NadD inh: 6.1; STEP inh: 1.9; Scp1 inh: -9.6; SUMO1 PPI mod: -1.8; LMPTP inh: 0.6

What do the screens show for `NC(=O)CC[C@H](NC(=O)OCc1ccccc1)C(=O)OCc1ccc(Cl)cc1`?
DNMT1 inh: -2.8; NadD inh: -7.6; STEP inh: -1.6; Scp1 inh: -6.7; SUMO1 PPI mod: -0.9; LMPTP inh: -1.7

How did C[N+]1(CCCCCCC(=O)/C=N/O)CCCCCC1 do in these assays?
DNMT1 inh: 0.2; NadD inh: 7.5; STEP inh: -2.6; Scp1 inh: 95.8*; SUMO1 PPI mod: 1.1; LMPTP inh: -7.1; Scp1 confirm: -9.0; Scp-1 MG ctr: -13.6

What do the screens show for `COc1ccc(N2CC(C(=O)Nc3nnc(SCC(=O)N4CCOCC4)s3)CC2=O)cc1` (centres undefined)?
DNMT1 inh: 1.3; NadD inh: 0.2; STEP inh: 2.7; Scp1 inh: -4.7; SUMO1 PPI mod: 3.1; LMPTP inh: -1.5

Results for O=c1c2c3c(sc2nc2n1CCCCC2)CCCCC3 ?
DNMT1 inh: -1.9; NadD inh: -2.9; STEP inh: 1.9; SUMO1 PPI mod: -0.5; LMPTP inh: -0.1

Results for CCN1/C(=C2\C(=O)N(c3ccccc3)N=C2C)C=Cc2cc(C)ccc21 ?
DNMT1 inh: 3.8; NadD inh: 4.2; STEP inh: 1.5; Scp1 inh: 58.5*; SUMO1 PPI mod: -25.7; LMPTP inh: -0.9; Scp1 confirm: -14.2; Scp-1 MG ctr: -20.0

What do the screens show for `COc1cc(C2/C(=C(\O)c3ccc4c(c3)OCCO4)C(=O)C(=O)N2c2nnc(C)s2)cc(OC)c1OC` (centres undefined)?
DNMT1 inh: 0.2; NadD inh: 0.5; STEP inh: 3.9; Scp1 inh: -8.2; SUMO1 PPI mod: -20.7; LMPTP inh: -1.0

Results for COCCN(C(=O)COC(=O)COc1ccc(Cl)c(C)c1)c1c(N)n(Cc2ccccc2)c(=O)[nH]c1=O ?
DNMT1 inh: 1.1; NadD inh: 6.0; STEP inh: -1.0; Scp1 inh: -1.3; SUMO1 PPI mod: -3.3; LMPTP inh: -1.6

What do the screens show for `CN(/N=C/c1ccncc1)c1cnn(-c2ccc(F)c(Cl)c2)c(=O)c1Cl`?
DNMT1 inh: -1.7; NadD inh: 5.5; STEP inh: 15.0; Scp1 inh: 54.5*; SUMO1 PPI mod: 7.9; LMPTP inh: 31.8; Scp1 confirm: 9.4; Scp-1 MG ctr: -13.7

How did Cc1cc(N2CCN(C(=O)c3[nH]c(C(F)(F)F)nc3-c3ccccc3)CC2)c2ccccc2n1 do in these assays?
DNMT1 inh: -5.4; NadD inh: -2.5; STEP inh: -0.9; SUMO1 PPI mod: 11.9; LMPTP inh: 35.6

What do the screens show for `Cc1ccc([N+](=O)[O-])cc1S(=O)(=O)N(C(=O)c1ccncc1)c1ccc2oc3c(c2c1)CCCC3`?
DNMT1 inh: -7.0; NadD inh: 27.7; STEP inh: 0.6; Scp1 inh: 20.0; SUMO1 PPI mod: -7.7; LMPTP inh: 0.3
